Measured values gathered from unrelated publications.
Target: Serine/threonine-protein kinase STK11 (STK11, Homo sapiens, UniProt Q15831)
Residues used in one study (Q15831 1-433): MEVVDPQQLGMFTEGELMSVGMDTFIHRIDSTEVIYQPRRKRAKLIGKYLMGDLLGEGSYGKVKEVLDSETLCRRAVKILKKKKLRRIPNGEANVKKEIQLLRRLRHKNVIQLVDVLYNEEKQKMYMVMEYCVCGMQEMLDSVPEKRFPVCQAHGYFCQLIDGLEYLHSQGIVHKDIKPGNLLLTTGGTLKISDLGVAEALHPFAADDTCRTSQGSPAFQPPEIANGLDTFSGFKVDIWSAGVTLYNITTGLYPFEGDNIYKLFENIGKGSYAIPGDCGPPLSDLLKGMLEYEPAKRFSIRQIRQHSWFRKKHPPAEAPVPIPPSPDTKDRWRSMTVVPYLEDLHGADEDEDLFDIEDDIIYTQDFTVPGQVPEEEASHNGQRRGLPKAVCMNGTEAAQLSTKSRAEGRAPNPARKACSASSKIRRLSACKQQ

Structure (SMILES)	test	setting	quantity	value
Cn1cncc1[C@@](O)(COc1ccc(C#N)cc1-c1ccc(OC(F)(F)F)cc1)c1ccc(C#N)cc1	cell-free assay, competition with immobilised ligand	1 µM	remaining binding	100%
COc1ncccc1-c1cnn2ccc(N3CCN(C(=O)OC(C)C)CC3)nc12	binding, competition with immobilised ligand	1 µM	remaining binding	9.7%
N#CC1(c2ccccn2)CCN(Cc2cc(C(=O)O)c(=O)n3ccccc23)CC1	cell-free assay, competition with immobilised ligand	1 µM	remaining binding	100%
COc1cc(Nc2ncc(F)c(Nc3ccc4c(n3)NC(=O)C(C)(C)O4)n2)cc(OC)c1OC	binding	10 µM	inhibition	0%
O=c1[nH]c2ccccc2n1C1CCN(Cc2ccc(-c3[nH]c4cc5ncnc5cc4nc3-c3ccccc3)cc2)CC1	cell-free assay	0.5 µM	remaining signal	95.6%
Nc1ncc(-c2nc(N3CCOCC3)nc(N3CCOCC3)n2)c(C(F)F)n1	binding, competition with immobilised ligand	10 µM	remaining binding	91%
CC(C)(C)c1cc(C=C(C#N)C#N)cc(Br)c1O	enzyme activity, inhibitor	0.5 µM	remaining activity	85.2%
Cc1nn(C)cc1-c1nc2c(N3CCN(Cc4ccc(Cl)cc4)CC3)c(Cl)cnc2[nH]1	binding, competition with immobilised ligand	1 µM	remaining binding	100%
